Data: ChEMBL document CHEMBL3864121, “Development of ebsulfur analogues as potent antibacterials against methicillin-resistant Staphylococcus aureus” (Bioorg Med Chem, 2016)
≈ marks a conversion by molar mass, not a printed value.

Assays:
[1] = system: Staphylococcus aureus; test: Antibacterial activity against methicillin-sensitive Staphylococcus aureus ATCC 6538 measured after overnight incubation by broth double-dilution method; assay type: functional
Outline: (§1)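 MIC by broth double-dilution in liquid Mueller-Hinton medium. Values are reported in µg/mL.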

[2] = system: Staphylococcus aureus; test: Antibacterial activity against methicillin-sensitive Staphylococcus aureus ATCC 25923 measured after overnight incubation by broth double-dilution method; assay type: functional; outline: as §1
[3] = system: Staphylococcus aureus; test: Antibacterial activity against methicillin-sensitive Staphylococcus aureus ATCC 29213 measured after overnight incubation by broth double-dilution method; assay type: functional; outline: as §1
[4] = system: Staphylococcus aureus; test: Antibacterial activity against methicillin-resistant Staphylococcus aureus ATCC 33591 measured after overnight incubation by broth double-dilution method; assay type: functional; outline: as §1
[5] = system: Staphylococcus aureus; test: Antibacterial activity against methicillin-resistant Staphylococcus aureus 1 measured after overnight incubation by broth double-dilution method; assay type: functional; outline: as §1
[6] = system: Staphylococcus aureus; test: Antibacterial activity against methicillin-resistant Staphylococcus aureus 2 measured after overnight incubation by broth double-dilution method; assay type: functional; outline: as §1
[7] = system: Staphylococcus aureus; test: Antibacterial activity against methicillin-resistant Staphylococcus aureus BRS3 measured after overnight incubation by broth double-dilution method; assay type: functional; outline: as §1
[8] = system: Staphylococcus aureus; test: Antibacterial activity against methicillin-resistant Staphylococcus aureus C1 measured after overnight incubation by broth double-dilution method; assay type: functional; outline: as §1
[9] = system: Staphylococcus aureus; test: Antibacterial activity against methicillin-resistant Staphylococcus aureus C2 measured after overnight incubation by broth double-dilution method; assay type: functional; outline: as §1
[10] = system: Staphylococcus aureus; test: Antibacterial activity against methicillin-resistant Staphylococcus aureus C7 measured after overnight incubation by broth double-dilution method; assay type: functional; outline: as §1
[11] = system: Staphylococcus aureus; test: Antibacterial activity against methicillin-resistant Staphylococcus aureus C14 measured after overnight incubation by broth double-dilution method; assay type: functional; outline: as §1
[12] = system: Staphylococcus aureus; test: Antibacterial activity against methicillin-resistant Staphylococcus aureus C16 measured after overnight incubation by broth double-dilution method; assay type: functional; outline: as §1
[13] = system: Staphylococcus aureus; test: Antibacterial activity against methicillin-resistant Staphylococcus aureus C19 measured after overnight incubation by broth double-dilution method; assay type: functional; outline: as §1
[14] = system: Staphylococcus aureus; test: Antibacterial activity against methicillin-resistant Staphylococcus aureus G1 measured after overnight incubation by broth double-dilution method; assay type: functional; outline: as §1
[15] = system: Staphylococcus aureus; test: Antibacterial activity against methicillin-resistant Staphylococcus aureus G6 measured after overnight incubation by broth double-dilution method; assay type: functional; outline: as §1
[16] = system: Staphylococcus aureus; test: Antibacterial activity against methicillin-resistant Staphylococcus aureus G12 measured after overnight incubation by broth double-dilution method; assay type: functional; outline: as §1
[17] = system: Staphylococcus aureus; test: Antibacterial activity against methicillin-resistant Staphylococcus aureus G14 measured after overnight incubation by broth double-dilution method; assay type: functional; outline: as §1
[18] = system: Staphylococcus aureus; test: Antibacterial activity against methicillin-resistant Staphylococcus aureus NRS4 measured after overnight incubation by broth double-dilution method; assay type: functional; outline: as §1
[19] = system: Staphylococcus aureus; test: Antibacterial activity against methicillin-resistant Staphylococcus aureus NRS51 measured after overnight incubation by broth double-dilution method; assay type: functional; outline: as §1
[20] = system: Staphylococcus aureus; test: Antibacterial activity against methicillin-resistant Staphylococcus aureus NRS77 measured after overnight incubation by broth double-dilution method; assay type: functional; outline: as §1
[21] = system: Staphylococcus aureus; test: Antibacterial activity against methicillin-resistant Staphylococcus aureus S14 measured after overnight incubation by broth double-dilution method; assay type: functional; outline: as §1
[22] = system: Staphylococcus aureus; test: Antibacterial activity against methicillin-resistant Staphylococcus aureus S17 measured after overnight incubation by broth double-dilution method; assay type: functional; outline: as §1
[23] = system: Staphylococcus aureus; test: Antibacterial activity against methicillin-resistant Staphylococcus aureus S22 measured after overnight incubation by broth double-dilution method; assay type: functional; outline: as §1
[24] = system: Staphylococcus aureus; test: Antibacterial activity against methicillin-resistant Staphylococcus aureus S24 measured after overnight incubation by broth double-dilution method; assay type: functional; outline: as §1
[25] = system: Staphylococcus aureus; test: Antibacterial activity against methicillin-resistant Staphylococcus aureus USA100 measured after overnight incubation by broth double-dilution method; assay type: functional; outline: as §1
[26] = system: Staphylococcus aureus; test: Antibacterial activity against methicillin-resistant Staphylococcus aureus USA200 measured after overnight incubation by broth double-dilution method; assay type: functional; outline: as §1
[27] = system: Staphylococcus aureus; test: Antibacterial activity against methicillin-resistant Staphylococcus aureus USA300 measured after overnight incubation by broth double-dilution method; assay type: functional; outline: as §1
[28] = system: Staphylococcus aureus; test: Antibacterial activity against methicillin-resistant Staphylococcus aureus USA600 measured after overnight incubation by broth double-dilution method; assay type: functional; outline: as §1
[29] = system: Staphylococcus epidermidis; test: Antibacterial activity against Staphylococcus epidermidis ATCC 35984 measured after overnight incubation by broth double-dilution method; assay type: functional; details: RP62A
Outline: (§2)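 MIC by broth double-dilution in Mueller-Hinton medium. Re-testing at the time-kill inoculum used 1×10^6 CFU/mL.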

[30] = system: Enterococcus faecalis; test: Antibacterial activity against Enterococcus faecalis ATCC 29212 measured after overnight incubation by broth double-dilution method; assay type: functional; outline: as §2
[31] = system: Enterococcus faecalis; test: Antibacterial activity against Enterococcus faecalis ATCC 49533 measured after overnight incubation by broth double-dilution method; assay type: functional; outline: as §2
[32] = system: Enterococcus faecium; test: Antibacterial activity against Enterococcus faecium BM4105-RF measured after overnight incubation by broth double-dilution method; assay type: functional; outline: as §1
[33] = system: Enterococcus; test: Antibacterial activity against Vancomycin-resistant Enterococcus measured after overnight incubation by broth double-dilution method; assay type: functional; outline: as §1
[34] = system: Listeria monocytogenes; test: Antibacterial activity against Listeria monocytogenes ATCC 19115 measured after overnight incubation by broth double-dilution method; assay type: functional; outline: as §2
[35] = system: Mycolicibacterium smegmatis; test: Antibacterial activity against Mycobacterium smegmatis MC2-155 measured after overnight incubation by broth double-dilution method; assay type: functional; details: str. MC2 155; outline: as §1
[36] = Solubility of compound in Muller-Hinton medium; assay type: physicochemical
[37] = system: Staphylococcus aureus; test: Antibiofilm activity against methicillin-sensitive Staphylococcus aureus ATCC 6538 assessed as reduction of biofilm at […] measured after 24 hrs by crystal violet staining based method relative to control; assay type: functional; parameters: scale not given: the % may be the effect or the level left
[38] = system: Staphylococcus epidermidis; test: Antibiofilm activity against Staphylococcus epidermidis ATCC 35984 assessed as reduction of biofilm at […] measured after 24 hrs by crystal violet staining based method relative to control; assay type: functional, RP62A; parameters: scale not given: the % may be the effect or the level left
[39] = Cytotoxicity against HEK293 cells assessed as cell death up to 10 ug/ml measured after 24 hrs by resazurin dye-based fluorescence analysis relative to untreated control; assay type: toxicity; details: human, hek293, 24 h
[40] = system: Staphylococcus aureus; test: Antibiofilm activity against methicillin-sensitive Staphylococcus aureus ATCC 6538 assessed as reduction of biofilm at 62..5 ug/ml measured after 24 hrs by crystal violet staining based method relative to control; assay type: functional; parameters: scale not given: the % may be the effect or the level left

SMILES	MIC [1] [µg/mL]	MIC [2] [µg/mL]	MIC [3] [µg/mL]	MIC [4] [µg/mL]	MIC [5] [µg/mL]	MIC [6] [µg/mL]	MIC [7] [µg/mL]	MIC [8] [µg/mL]	MIC [9] [µg/mL]	MIC [10] [µg/mL]	MIC [11] [µg/mL]	MIC [12] [µg/mL]	MIC [13] [µg/mL]	MIC [14] [µg/mL]	MIC [15] [µg/mL]	MIC [16] [µg/mL]	MIC [17] [µg/mL]	MIC [18] [µg/mL]	MIC [19] [µg/mL]	MIC [20] [µg/mL]	also measured
O=c1c2ccccc2sn1-c1ccccn1	7.8 (≈ 34.2 µM)	7.8 (≈ 34.2 µM)	7.8 (≈ 34.2 µM)	3.9 (≈ 17.1 µM)	15.6 (≈ 68.3 µM)	7.8 (≈ 34.2 µM)	15.6 (≈ 68.3 µM)	3.9 (≈ 17.1 µM)	7.8 (≈ 34.2 µM)	7.8 (≈ 34.2 µM)	7.8 (≈ 34.2 µM)	7.8 (≈ 34.2 µM)	7.8 (≈ 34.2 µM)	7.8 (≈ 34.2 µM)	7.8 (≈ 34.2 µM)	7.8 (≈ 34.2 µM)	7.8 (≈ 34.2 µM)	15.6 (≈ 68.3 µM)	7.8 (≈ 34.2 µM)	15.6 (≈ 68.3 µM)	MIC [21]: 2 µg/mL (≈ 8.76 µM); MIC [22]: 7.8 µg/mL (≈ 34.2 µM); MIC [23]: 7.8 µg/mL (≈ 34.2 µM); MIC [24]: 7.8 µg/mL (≈ 34.2 µM); MIC [25]: 7.8 µg/mL (≈ 34.2 µM); MIC [26]: 7.8 µg/mL (≈ 34.2 µM); MIC [27]: 7.8 µg/mL (≈ 34.2 µM); MIC [28]: 15.6 µg/mL (≈ 68.3 µM); MIC [29]: 3.9 µg/mL (≈ 17.1 µM); MIC [30]: > 125 µg/mL; MIC [31]: > 125 µg/mL; MIC [32]: > 125 µg/mL; MIC [33]: 7.8 µg/mL (≈ 34.2 µM); MIC [34]: 7.8 µg/mL (≈ 34.2 µM); MIC [35]: 7.8 µg/mL (≈ 34.2 µM); solubility [36]: Soluble
CC(C)c1ccc(-n2sc3ccccc3c2=O)cc1	2 (≈ 7.42 µM)	2 (≈ 7.42 µM)	≤ 0.25	≤ 0.25	≤ 0.25	1 (≈ 3.71 µM)	2 (≈ 7.42 µM)	≤ 0.25	0.5 (≈ 1.86 µM)	0.5 (≈ 1.86 µM)	1 (≈ 3.71 µM)	1 (≈ 3.71 µM)	0.5 (≈ 1.86 µM)	≤ 0.25	0.5 (≈ 1.86 µM)	1 (≈ 3.71 µM)	1 (≈ 3.71 µM)	2 (≈ 7.42 µM)	0.5 (≈ 1.86 µM)	1 (≈ 3.71 µM)	MIC [21]: ≤ 0.25 µg/mL; MIC [22]: ≤ 0.25 µg/mL; MIC [23]: 0.5 µg/mL (≈ 1.86 µM); MIC [24]: ≤ 0.25 µg/mL; MIC [25]: 0.5 µg/mL (≈ 1.86 µM); MIC [26]: 1 µg/mL (≈ 3.71 µM); MIC [27]: 2 µg/mL (≈ 7.42 µM); MIC [28]: 1 µg/mL (≈ 3.71 µM); MIC [29]: 0.25 µg/mL (≈ 0.928 µM); MIC [30]: 15.6 µg/mL (≈ 57.9 µM); MIC [31]: 62.5 µg/mL (≈ 232 µM); MIC [32]: 15.6 µg/mL (≈ 57.9 µM); MIC [33]: ≤ 0.25 µg/mL; MIC [34]: 0.5 µg/mL (≈ 1.86 µM); MIC [35]: 0.5 µg/mL (≈ 1.86 µM); Activity [37]: 50%; Activity [38]: 50 - 60%; Activity [39]: > 20%
O=c1c2ccccc2sn1-c1ccc(F)cc1	3.9 (≈ 15.9 µM)	2 (≈ 8.15 µM)	3.9 (≈ 15.9 µM)	1 (≈ 4.08 µM)	3.9 (≈ 15.9 µM)	2 (≈ 8.15 µM)	3.9 (≈ 15.9 µM)	2 (≈ 8.15 µM)	3.9 (≈ 15.9 µM)	1 (≈ 4.08 µM)	3.9 (≈ 15.9 µM)	3.9 (≈ 15.9 µM)	2 (≈ 8.15 µM)	2 (≈ 8.15 µM)	3.9 (≈ 15.9 µM)	2 (≈ 8.15 µM)	2 (≈ 8.15 µM)	3.9 (≈ 15.9 µM)	3.9 (≈ 15.9 µM)	3.9 (≈ 15.9 µM)	MIC [21]: ≤ 0.25 µg/mL; MIC [22]: 3.9 µg/mL (≈ 15.9 µM); MIC [23]: 2 µg/mL (≈ 8.15 µM); MIC [24]: 2 µg/mL (≈ 8.15 µM); MIC [25]: 2 µg/mL (≈ 8.15 µM); MIC [26]: 3.9 µg/mL (≈ 15.9 µM); MIC [27]: 2 µg/mL (≈ 8.15 µM); MIC [28]: 2 µg/mL (≈ 8.15 µM); MIC [29]: 2 µg/mL (≈ 8.15 µM); MIC [30]: 62.5 µg/mL (≈ 255 µM); MIC [31]: > 125 µg/mL; MIC [32]: 31.3 µg/mL (≈ 128 µM); MIC [33]: 2 µg/mL (≈ 8.15 µM); MIC [34]: 2 µg/mL (≈ 8.15 µM); MIC [35]: 1 µg/mL (≈ 4.08 µM); Activity [40]: 10%
